Reference: ChEMBL document CHEMBL1687738, “Effect of Candida glabrata FKS1 and FKS2 mutations on echinocandin sensitivity and kinetics of 1,3-beta-D-glucan synthase: implication for the existing susceptibility breakpoint” (Antimicrob Agents Chemother, 2009)
≈ marks a conversion by molar mass, not a printed value. Starred links: 1 amine or outer side, 2 acyl side, 3 side chain; linkers in the order of their positions; H or OH if unused. Positions of bridges follow the written chain, without caps; N, C: chain ends. Non-standard residues stand in square brackets, D forms with d. Residues, ends and D or L forms follow the SMILES beside them. *: point of attachment. hTyr(3S-OH,4S-OH,3'-OSO3H) = N[C@H](C(=O)O)[C@H](O)[C@@H](O)c1ccc(O)c(OS(=O)(=O)O)c1; Orn(4R-OH,5R-OH) = O=C([C@H](C[C@@H](O)[C@@H](O)N[*:3])N[*:1])[*:2]; Pro(3S-OH,4S-Me) = C[C@H]1CN[C@H](C(=O)O)[C@H]1O; X1 = CCCCCOc1ccc(-c2cc(-c3ccc(C(=O)*)cc3)no2)cc1; Gln(3R-OH) = NC(=O)C[C@@H](O)[C@H](N)C(=O)O; Hyp = O=C(O)[C@@H]1C[C@@H](O)CN1

How the values were obtained:
Nakaseomyces glabratus [1] = test: Antifungal activity against Candida glabrata isolate 51916 expressing wild type Fks1p and Fks2p P667T mutant by CLSI method; assay type: functional
Method in brief: (§1)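 Broth microdilution MIC per CLSI M27-A3 in RPMI 1640 medium without serum. Caspofungin and micafungin stocks in sterile water; anidulafungin stock in 100% DMSO; stocks kept at −86°C.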

Nakaseomyces glabratus [2] = test: Antifungal activity against Candida glabrata isolate 51916 expressing wild type Fks1p and Fks2p P667T mutant by CLSI method in presence of 50% human serum; assay type: functional
Method in brief: (§2)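 Broth microdilution MIC per CLSI M27-A3 in RPMI 1640 supplemented with 50% serum. Caspofungin and micafungin stocks in sterile water; anidulafungin stock in 100% DMSO; stocks kept at −86°C.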

Nakaseomyces glabratus [3] = test: Antifungal activity against Candida glabrata isolate 42997 expressing Fks1p F625S mutant and wild type Fks2p by CLSI method; assay type: functional; method in brief: as §1
Nakaseomyces glabratus [4] = test: Antifungal activity against Candida glabrata isolate 31498 expressing wild type Fks1p and Fks2p F659 deletion mutant by CLSI method; assay type: functional; method in brief: as §1
Nakaseomyces glabratus [5] = test: Antifungal activity against Candida glabrata isolate 42031 expressing wild type Fks1p and Fks2p D666E mutant by CLSI method in presence of 50% human serum; assay type: functional; method in brief: as §2
[6] = Inhibition of Candida glabrata ATCC 90030 wild type 1,3-beta-D-glucan synthase; set-up: species or system Nakaseomyces glabratus
Method in brief: (§3)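 Cells grown in YPD broth at 35°C with vigorous shaking to early stationary phase. Membrane protein extracted and glucan synthase partially purified by product entrapment. Filtration polymerization assay measured [3H]glucose incorporation into product, started by adding enzyme. Echinocandin serial dilutions spanned 0.01–10,000 ng/ml, with 1% DMSO controls for anidulafungin. IC50 from variable-slope sigmoidal fit.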

Nakaseomyces glabratus [7] = test: Antifungal activity against Candida glabrata isolate 31498 expressing wild type Fks1p and Fks2p F659 deletion mutant by CLSI method in presence of 50% human serum; assay type: functional; method in brief: as §2
Nakaseomyces glabratus [8] = test: Antifungal activity against Candida glabrata isolate 41026 expressing wild type Fks1p and Fks2p F659S mutant by CLSI method; assay type: functional; method in brief: as §1
Nakaseomyces glabratus [9] = test: Antifungal activity against Candida glabrata ATCC 90030 expressing wild type Fks1p and Fks2p by CLSI method in presence of 50% human serum; assay type: functional; method in brief: as §2
Nakaseomyces glabratus [10] = test: Antifungal activity against Candida glabrata isolate 41400 expressing wild type Fks1p and Fks2p D666G mutant by CLSI method; assay type: functional; method in brief: as §1
Nakaseomyces glabratus [11] = test: Antifungal activity against Candida glabrata isolate 234 expressing wild type Fks1p and Fks2p F659V mutant by CLSI method in presence of 50% human serum; assay type: functional; method in brief: as §2
1,3-beta-glucan synthase [12] = target: 1,3-beta-glucan synthase (Candida glabrata, UniProt F5BCZ9, P667T); test: Inhibition of Candida glabrata isolate 51916 1,3-beta-D-glucan synthase wild type Fks1p/Fks2p P667T mutant; set-up: species or system Nakaseomyces glabratus; method in brief: as §3
[13] = target: 1,3-beta-glucan synthase component FKS1 (Candida glabrata, UniProt E2GKZ4, S629P); test: Inhibition of Candida glabrata isolate 5847 1,3-beta-D-glucan synthase Fks1p S629P mutant/wild type Fks2p; set-up: species or system Nakaseomyces glabratus; method in brief: as §3
1,3-beta-glucan synthase [14] = target: 1,3-beta-glucan synthase (Candida glabrata, UniProt F5BCZ9, F659S); test: Inhibition of Candida glabrata isolate 41026 1,3-beta-D-glucan synthase wild type Fks1p/Fks2p F659S mutant; set-up: species or system Nakaseomyces glabratus; method in brief: as §3
Nakaseomyces glabratus [15] = test: Antifungal activity against Candida glabrata isolate 3169 expressing Fks1p D632E mutant and wild type Fks2p by CLSI method; assay type: functional; method in brief: as §1
1,3-beta-glucan synthase [16] = target: 1,3-beta-glucan synthase (Candida glabrata, UniProt F5BCZ9, D666E); test: Inhibition of Candida glabrata isolate 42031 1,3-beta-D-glucan synthase wild type Fks1p/Fks2p D666E mutant; set-up: species or system Nakaseomyces glabratus; method in brief: as §3
Nakaseomyces glabratus [17] = test: Antifungal activity against Candida glabrata isolate 42997 expressing Fks1p F625S mutant and wild type Fks2p by CLSI method in presence of 50% human serum; assay type: functional; method in brief: as §2
1,3-beta-glucan synthase [18] = target: 1,3-beta-glucan synthase (Candida glabrata, UniProt F5BCZ9, F659V); test: Inhibition of Candida glabrata isolate 234 1,3-beta-D-glucan synthase wild type Fks1p/Fks2p F659V mutant; set-up: species or system Nakaseomyces glabratus; method in brief: as §3
[19] = target: 1,3-beta-glucan synthase component FKS1 (Candida glabrata, UniProt E2GKZ4, D632G); test: Inhibition of Candida glabrata isolate 21900 1,3-beta-D-glucan synthase Fks1p D632G mutant/wild type Fks2p; set-up: species or system Nakaseomyces glabratus; method in brief: as §3
[20] = Inhibition of Candida glabrata isolate 31498 1,3-beta-D-glucan synthase wild type Fks1p/Fks2p F659 deletion mutant; set-up: species or system Nakaseomyces glabratus; method in brief: as §3
Nakaseomyces glabratus [21] = test: Antifungal activity against Candida glabrata isolate 41026 expressing wild type Fks1p and Fks2p F659S mutant by CLSI method in presence of 50% human serum; assay type: functional; method in brief: as §2
Nakaseomyces glabratus [22] = test: Antifungal activity against Candida glabrata isolate 5847 expressing Fks1p S629P mutant and wild type Fks2p by CLSI method; assay type: functional; method in brief: as §1
Nakaseomyces glabratus [23] = test: Antifungal activity against Candida glabrata isolate 3168 expressing wild type Fks1p and Fks2p by CLSI method; assay type: functional; method in brief: as §1
Nakaseomyces glabratus [24] = test: Antifungal activity against Candida glabrata isolate 42971 expressing Fks1p D632Y mutant and Fks2p R1377STOP mutant by CLSI method; assay type: functional; method in brief: as §1
Nakaseomyces glabratus [25] = test: Antifungal activity against Candida glabrata isolate 218 expressing wild type Fks1p and Fks2p by CLSI method in presence of 50% human serum; assay type: functional; method in brief: as §2
Nakaseomyces glabratus [26] = test: Antifungal activity against Candida glabrata isolate 41400 expressing wild type Fks1p and Fks2p D666G mutant by CLSI method in presence of 50% human serum; assay type: functional; method in brief: as §2
Nakaseomyces glabratus [27] = test: Antifungal activity against Candida glabrata isolate 5416 expressing wild type Fks1p and Fks2p W1375L mutant by CLSI method in presence of 50% human serum; assay type: functional; method in brief: as §2
Nakaseomyces glabratus [28] = test: Antifungal activity against Candida glabrata isolate 3830 expressing wild type Fks1p and Fks2p S663P mutant by CLSI method; assay type: functional; method in brief: as §1
Nakaseomyces glabratus [29] = test: Antifungal activity against Candida glabrata isolate 21900 expressing Fks1p D632G mutant and wild type Fks2p by CLSI method in presence of 50% human serum; assay type: functional; method in brief: as §2
[30] = Inhibition of Candida glabrata isolate 42971 1,3-beta-D-glucan synthase Fks1p D632Y mutant/Fks2p R1377STOP mutant; set-up: species or system Nakaseomyces glabratus; method in brief: as §3
Nakaseomyces glabratus [31] = test: Antifungal activity against Candida glabrata isolate 42971 expressing Fks1p D632Y mutant and Fks2p R1377STOP mutant by CLSI method in presence of 50% human serum; assay type: functional; method in brief: as §2
[32] = Inhibition of Candida glabrata isolate 218 wild type 1,3-beta-D-glucan synthase; set-up: species or system Nakaseomyces glabratus; method in brief: as §3
1,3-beta-glucan synthase [33] = target: 1,3-beta-glucan synthase (Candida glabrata, UniProt F5BCZ9, W1375L); test: Inhibition of Candida glabrata isolate 5416 1,3-beta-D-glucan synthase wild type Fks1p/Fks2p W1375L mutant; set-up: species or system Nakaseomyces glabratus; method in brief: as §3
Nakaseomyces glabratus [34] = test: Antifungal activity against Candida glabrata isolate 42031 expressing wild type Fks1p and Fks2p D666E mutant by CLSI method; assay type: functional; method in brief: as §1
Nakaseomyces glabratus [35] = test: Antifungal activity against Candida glabrata isolate 21900 expressing Fks1p D632G mutant and wild type Fks2p by CLSI method; assay type: functional

1,3-beta-glucan synthase (Candida glabrata, UniProt F5BCZ9, F659V), sequence (F5BCZ9 entry or part of it F659V): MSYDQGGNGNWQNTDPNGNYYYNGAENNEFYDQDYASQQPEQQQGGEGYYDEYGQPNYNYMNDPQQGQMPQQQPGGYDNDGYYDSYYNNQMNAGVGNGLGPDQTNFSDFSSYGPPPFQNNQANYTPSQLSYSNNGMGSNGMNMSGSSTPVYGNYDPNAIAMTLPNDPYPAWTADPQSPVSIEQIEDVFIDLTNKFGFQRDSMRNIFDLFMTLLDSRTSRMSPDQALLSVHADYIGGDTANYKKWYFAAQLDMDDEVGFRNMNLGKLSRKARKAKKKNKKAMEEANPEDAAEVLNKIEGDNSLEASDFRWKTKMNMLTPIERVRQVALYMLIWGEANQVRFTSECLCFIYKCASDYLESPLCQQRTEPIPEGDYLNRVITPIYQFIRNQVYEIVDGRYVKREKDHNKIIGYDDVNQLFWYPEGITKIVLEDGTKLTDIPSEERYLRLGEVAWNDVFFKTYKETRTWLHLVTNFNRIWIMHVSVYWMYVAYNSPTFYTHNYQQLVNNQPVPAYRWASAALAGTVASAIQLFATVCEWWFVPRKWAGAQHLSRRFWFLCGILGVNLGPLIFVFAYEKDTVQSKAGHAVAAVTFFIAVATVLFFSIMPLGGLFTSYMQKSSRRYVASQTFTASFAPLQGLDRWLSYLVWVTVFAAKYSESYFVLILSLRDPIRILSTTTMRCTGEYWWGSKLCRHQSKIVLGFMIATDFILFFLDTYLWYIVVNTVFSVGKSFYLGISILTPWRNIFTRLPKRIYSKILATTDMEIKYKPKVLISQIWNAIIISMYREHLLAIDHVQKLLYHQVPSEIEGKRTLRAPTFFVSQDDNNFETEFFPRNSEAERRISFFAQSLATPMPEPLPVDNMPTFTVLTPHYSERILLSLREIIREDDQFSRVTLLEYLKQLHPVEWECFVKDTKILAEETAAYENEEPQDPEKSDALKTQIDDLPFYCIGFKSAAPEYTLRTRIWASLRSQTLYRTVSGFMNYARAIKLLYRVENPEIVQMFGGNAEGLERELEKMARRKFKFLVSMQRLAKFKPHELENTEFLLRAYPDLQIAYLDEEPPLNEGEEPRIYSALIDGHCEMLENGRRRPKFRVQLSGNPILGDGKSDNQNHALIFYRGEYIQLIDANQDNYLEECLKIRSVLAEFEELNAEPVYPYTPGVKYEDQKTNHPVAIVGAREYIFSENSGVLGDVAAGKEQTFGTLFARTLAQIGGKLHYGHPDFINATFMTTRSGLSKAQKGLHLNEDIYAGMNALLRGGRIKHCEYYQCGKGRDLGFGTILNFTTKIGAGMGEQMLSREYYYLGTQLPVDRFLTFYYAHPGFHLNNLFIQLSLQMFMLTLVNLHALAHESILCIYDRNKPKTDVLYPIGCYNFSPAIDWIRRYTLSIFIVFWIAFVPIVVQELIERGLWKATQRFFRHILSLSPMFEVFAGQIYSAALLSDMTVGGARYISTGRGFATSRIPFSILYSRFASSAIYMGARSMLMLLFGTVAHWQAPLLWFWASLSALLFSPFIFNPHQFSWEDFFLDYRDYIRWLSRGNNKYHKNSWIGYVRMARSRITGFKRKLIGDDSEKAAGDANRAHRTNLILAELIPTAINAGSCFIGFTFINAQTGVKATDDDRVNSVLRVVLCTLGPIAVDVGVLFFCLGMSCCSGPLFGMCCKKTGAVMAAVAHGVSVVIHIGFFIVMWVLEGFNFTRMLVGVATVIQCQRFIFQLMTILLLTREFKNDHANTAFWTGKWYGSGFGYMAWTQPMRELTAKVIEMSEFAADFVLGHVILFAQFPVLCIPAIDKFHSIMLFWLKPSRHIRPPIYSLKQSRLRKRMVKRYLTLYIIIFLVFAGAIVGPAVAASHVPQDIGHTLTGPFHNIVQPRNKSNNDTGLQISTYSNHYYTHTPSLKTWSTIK
1,3-beta-glucan synthase (Candida glabrata, UniProt F5BCZ9, P667T), sequence (F5BCZ9 entry or part of it P667T): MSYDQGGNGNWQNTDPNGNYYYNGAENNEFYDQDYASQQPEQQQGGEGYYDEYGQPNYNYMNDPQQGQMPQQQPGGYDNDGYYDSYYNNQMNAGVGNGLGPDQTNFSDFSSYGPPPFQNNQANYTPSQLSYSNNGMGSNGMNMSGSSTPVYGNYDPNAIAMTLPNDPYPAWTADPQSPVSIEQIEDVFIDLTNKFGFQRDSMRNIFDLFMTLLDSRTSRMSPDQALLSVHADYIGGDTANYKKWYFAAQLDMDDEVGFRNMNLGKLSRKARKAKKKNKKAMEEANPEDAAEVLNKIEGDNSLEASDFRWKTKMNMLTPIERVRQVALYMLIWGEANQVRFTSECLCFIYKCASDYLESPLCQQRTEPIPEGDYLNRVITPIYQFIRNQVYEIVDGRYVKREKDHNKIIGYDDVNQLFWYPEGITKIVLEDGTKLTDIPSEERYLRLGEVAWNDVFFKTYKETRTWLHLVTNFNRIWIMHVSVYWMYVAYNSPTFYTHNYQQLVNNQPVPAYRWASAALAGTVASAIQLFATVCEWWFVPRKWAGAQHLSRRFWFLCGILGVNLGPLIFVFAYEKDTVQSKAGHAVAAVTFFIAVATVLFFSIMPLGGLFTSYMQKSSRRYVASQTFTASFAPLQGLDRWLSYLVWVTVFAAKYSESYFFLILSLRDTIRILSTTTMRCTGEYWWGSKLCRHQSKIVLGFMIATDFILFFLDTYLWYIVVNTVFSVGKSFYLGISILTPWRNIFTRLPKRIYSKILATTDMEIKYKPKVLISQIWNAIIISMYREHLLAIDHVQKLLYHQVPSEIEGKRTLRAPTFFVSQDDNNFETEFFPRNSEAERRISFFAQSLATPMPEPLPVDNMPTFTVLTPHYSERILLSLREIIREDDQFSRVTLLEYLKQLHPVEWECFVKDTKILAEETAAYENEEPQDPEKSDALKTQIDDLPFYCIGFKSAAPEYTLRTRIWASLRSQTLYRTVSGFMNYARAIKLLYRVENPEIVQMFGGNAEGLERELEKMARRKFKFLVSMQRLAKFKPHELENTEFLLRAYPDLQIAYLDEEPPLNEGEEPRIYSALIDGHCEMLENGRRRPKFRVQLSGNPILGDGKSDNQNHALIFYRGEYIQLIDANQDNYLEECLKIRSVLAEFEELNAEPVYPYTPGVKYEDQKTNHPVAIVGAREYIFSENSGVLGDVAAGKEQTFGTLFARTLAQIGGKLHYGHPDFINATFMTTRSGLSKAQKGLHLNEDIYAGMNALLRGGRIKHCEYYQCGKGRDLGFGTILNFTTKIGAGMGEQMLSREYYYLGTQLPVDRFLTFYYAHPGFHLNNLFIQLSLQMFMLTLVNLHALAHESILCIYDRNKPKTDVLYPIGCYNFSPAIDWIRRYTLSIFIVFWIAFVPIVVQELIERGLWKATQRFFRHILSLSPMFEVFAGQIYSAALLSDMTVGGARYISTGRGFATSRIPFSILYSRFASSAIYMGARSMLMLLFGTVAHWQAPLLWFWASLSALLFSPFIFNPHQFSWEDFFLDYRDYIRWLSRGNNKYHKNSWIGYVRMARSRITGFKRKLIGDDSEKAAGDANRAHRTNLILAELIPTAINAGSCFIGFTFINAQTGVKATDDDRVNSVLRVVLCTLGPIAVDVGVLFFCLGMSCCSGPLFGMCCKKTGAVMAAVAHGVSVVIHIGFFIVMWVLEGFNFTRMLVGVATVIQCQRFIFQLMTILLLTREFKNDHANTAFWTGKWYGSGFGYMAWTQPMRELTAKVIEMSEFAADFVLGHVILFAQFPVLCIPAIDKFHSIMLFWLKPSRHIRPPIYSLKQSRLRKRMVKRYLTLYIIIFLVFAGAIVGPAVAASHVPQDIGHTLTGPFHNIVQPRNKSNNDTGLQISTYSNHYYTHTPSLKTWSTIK

SMILES: CCCCCOc1ccc(-c2cc(-c3ccc(C(=O)N[C@H]4C[C@@H](O)[C@@H](O)NC(=O)[C@@H]5[C@@H](O)[C@@H](C)CN5C(=O)[C@H]([C@H](O)CC(N)=O)NC(=O)[C@H]([C@H](O)[C@@H](O)c5ccc(O)c(OS(=O)(=O)O)c5)NC(=O)[C@@H]5C[C@@H](O)CN5C(=O)[C@H]([C@@H](C)O)NC4=O)cc3)no2)cc1 [MICAFUNGIN] (X1-[Orn(4R-OH,5R-OH)]T[Hyp][hTyr(3S-OH,4S-OH,3'-OSO3H)][Gln(3R-OH)][Pro(3S-OH,4S-Me)]; lactam 1-C)
- MIC (Nakaseomyces glabratus [1]): 0.4 µg/mL (≈ 0.315 µM)
- MIC (Nakaseomyces glabratus [2]): 4 µg/mL
- MIC (Nakaseomyces glabratus [3]): 0.5 µg/mL (≈ 0.394 µM)
- MIC (Nakaseomyces glabratus [4]): 4 µg/mL (≈ 3.15 µM)
- MIC (Nakaseomyces glabratus [5]): 4 µg/mL
- IC50 [6]: 0.00071 µg/mL (≈ 0.000559 µM)
- MIC (Nakaseomyces glabratus [7]): 8 µg/mL
- MIC (Nakaseomyces glabratus [8]): 4 µg/mL (≈ 3.15 µM)
- MIC (Nakaseomyces glabratus [9]): 0.25 µg/mL
- MIC (Nakaseomyces glabratus [10]): 0.12 µg/mL (≈ 0.0945 µM)
- MIC (Nakaseomyces glabratus [11]): 8 µg/mL
- IC50 (1,3-beta-glucan synthase [12]): 87.3 nM
- IC50 [13]: 673 nM
- IC50 (1,3-beta-glucan synthase [14]): 840 nM
- MIC (Nakaseomyces glabratus [15]): 2.52 µg/mL (≈ 1.98 µM)
- IC50 (1,3-beta-glucan synthase [16]): 69.8 nM
- MIC (Nakaseomyces glabratus [17]): 4 µg/mL
- IC50 (1,3-beta-glucan synthase [18]): 89.3 nM
- IC50 [19]: 270 nM
- IC50 [20]: 0.1235 µg/mL (≈ 0.0972 µM)
- MIC (Nakaseomyces glabratus [21]): 16 µg/mL
- MIC (Nakaseomyces glabratus [22]): 2 µg/mL (≈ 1.57 µM)
- MIC (Nakaseomyces glabratus [23]): 0.06 µg/mL (≈ 0.0472 µM)
- MIC (Nakaseomyces glabratus [24]): 1 µg/mL (≈ 0.787 µM)
- MIC (Nakaseomyces glabratus [25]): 1 µg/mL
- MIC (Nakaseomyces glabratus [26]): 4 µg/mL
- MIC (Nakaseomyces glabratus [27]): 2 µg/mL
- MIC (Nakaseomyces glabratus [28]): 1 µg/mL (≈ 0.787 µM)
- MIC (Nakaseomyces glabratus [29]): 8 µg/mL
- IC50 [30]: 0.4134 µg/mL (≈ 0.325 µM)
- MIC (Nakaseomyces glabratus [31]): 8 µg/mL
- IC50 [32]: 0.00056 µg/mL (≈ 0.000441 µM)
- IC50 (1,3-beta-glucan synthase [33]): 39.9 nM
- MIC (Nakaseomyces glabratus [34]): 0.25 µg/mL (≈ 0.197 µM)
- MIC (Nakaseomyces glabratus [35]): 0.5 µg/mL (≈ 0.394 µM)
